Biological target: Neuromedin-B receptor (Homo sapiens, UniProt P28336)
Assay: Displacement of [125I]-(D-Tyr0)NMB from human neuromedin B receptor transfected in HEK293 cells
Summary of the method: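 Whole-cell competition binding used 1 × 10⁶ HEK293 cells stably transfected with hNMBR, with 150 pM ¹²⁵I-[D-Tyr0]NMB (2200 Ci/mmol), in DMEM for 1 h at room temperature. Bound ligand was separated by filtration and total bound counts were measured. Day-to-day standard error was <30%; well-to-well variability was <10%.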

Chain of Neuromedin-B receptor (P28336 whole entry): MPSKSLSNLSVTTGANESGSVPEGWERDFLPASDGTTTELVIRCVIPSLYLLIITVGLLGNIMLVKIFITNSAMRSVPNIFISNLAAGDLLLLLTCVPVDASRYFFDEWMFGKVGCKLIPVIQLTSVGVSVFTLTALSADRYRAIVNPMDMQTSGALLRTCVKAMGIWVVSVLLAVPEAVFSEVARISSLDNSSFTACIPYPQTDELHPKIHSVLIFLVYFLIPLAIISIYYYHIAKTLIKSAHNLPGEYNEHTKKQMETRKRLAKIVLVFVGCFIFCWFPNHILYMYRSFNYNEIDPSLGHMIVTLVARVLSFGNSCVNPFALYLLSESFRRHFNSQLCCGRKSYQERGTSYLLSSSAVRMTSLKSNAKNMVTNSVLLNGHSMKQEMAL

| SMILES | IC50 |
| --- | --- |
| Cc1ccc2c(c1)NC(c1ccccc1C(F)(F)F)C1C(=O)CC(C)(C)CC1=N2 (configuration not stated) [3,3,8-trimethyl-11-(2-(trifluoromethyl)phenyl)-2,3,4,5,10,11-hexahydro-1H-dibenzo[b,e][1,4]diazepin-1-one] | 0.25 µM |
| CSc1ccccc1C1Nc2cc(C)ccc2N=C2CC3(CCCC3)CC(=O)C21 (configuration not stated) [8'-methyl-11'-(2-(methylthio)phenyl)-4',5',10',11'-tetrahydrospiro[cyclopentane-1,3'-dibenzo[b,e][1,4]diazepin]-1'(2'H)-one] | 0.25 µM |
| Cc1ccc2c(c1)NC(c1c(F)cccc1Cl)C1C(=O)CC3(CCCC3)CC1=N2 (configuration not stated) [11'-(2-chloro-6-fluorophenyl)-8'-methyl-4',5',10',11'-tetrahydrospiro[cyclopentane-1,3'-dibenzo[b,e][1,4]diazepin]-1'(2'H)-one] | 0.28 µM |
| Cc1ccc2c(c1)NC(c1ccccc1Cl)C1C(=O)CC(C)(C)CC1=N2 (configuration not stated) [11-(2-chlorophenyl)-3,3,8-trimethyl-2,3,4,5,10,11-hexahydro-1H-dibenzo[b,e][1,4]diazepin-1-one] | 0.28 µM |
| Cc1ccc2c(c1)NC(c1ccccc1F)C1C(=O)CC(C)(C)CC1=N2 (configuration not stated) [11-(2-fluorophenyl)-3,3,8-trimethyl-2,3,4,5,10,11-hexahydro-1H-dibenzo[b,e][1,4]diazepin-1-one] | 1.3 µM |
| Cc1ccc2c(c1)NC(c1ccccc1C(F)(F)F)C1C(=O)CC3(CCCC3)CC1=N2 (stereo not drawn) [(-)-8'-methyl-11'-(2-(trifluoromethyl)phenyl)-4',5',10',11'-tetrahydrospiro[cyclopentane-1,3'-dibenzo[b,e][1,4]diazepin]-1'(2'H)-one] | 0.096 µM |

Continued, values first:

| IC50 | SMILES |
| --- | --- |
| 10 µM | Cc1ccc2c(c1)NC(c1c(F)cccc1Cl)C1C(=O)CCC1=N2 (configuration not stated) [10-(2-chloro-6-fluorophenyl)-7-methyl-2,3,9,10-tetrahydrobenzo[b]cyclopenta[e][1,4]diazepin-1(4H)-one] |
| 1.3 µM | CC1(C)CC(=O)C2C(=Nc3ccc(C#N)cc3NC2c2c(F)cccc2Cl)C1 (configuration not stated) [11-(2-chloro-6-fluorophenyl)-3,3-dimethyl-1-oxo-2,3,4,5,10,11-hexahydro-1H-dibenzo[b,e][1,4]diazepine-8-carbonitrile] |
| 10 µM | CC1(C)CC(=O)C2C(=Nc3ccc(C(N)=O)cc3NC2c2c(F)cccc2Cl)C1 (configuration not stated) [11-(2-chloro-6-fluorophenyl)-3,3-dimethyl-1-oxo-2,3,4,5,10,11-hexahydro-1H-dibenzo[b,e][1,4]diazepine-8-carboxamide] |
| 10 µM | CC1(C)CC(=O)C2C(=Nc3ccc(C(=O)O)cc3NC2c2c(F)cccc2Cl)C1 (configuration not stated) [11-(2-chloro-6-fluorophenyl)-3,3-dimethyl-1-oxo-2,3,4,5,10,11-hexahydro-1H-dibenzo[b,e][1,4]diazepine-8-carboxylic acid] |
| 1.3 µM | CC1(C)CC(=O)C2C(=Nc3ccc(OC(F)(F)F)cc3NC2c2c(F)cccc2Cl)C1 (configuration not stated) [11-(2-chloro-6-fluorophenyl)-3,3-dimethyl-8-(trifluoromethoxy)-2,3,4,5,10,11-hexahydro-1H-dibenzo[b,e][1,4]diazepin-1-one] |
| 10 µM | CC1(C)CC(=O)C2C(=Nc3ccc(O)cc3NC2c2c(F)cccc2Cl)C1 (configuration not stated) [11-(2-chloro-6-fluorophenyl)-8-hydroxy-3,3-dimethyl-2,3,4,5,10,11-hexahydro-1H-dibenzo[b,e][1,4]diazepin-1-one] |
